Assay results from ChEMBL document CHEMBL4354826, “Structure-Based Discovery of SD-36 as a Potent, Selective, and Efficacious PROTAC Degrader of STAT3 Protein” (J Med Chem, 2019).
pIC50: −log10 of the molar value. The source made the active and inactive calls. The calls are words filed in the database; no cut-off is given here.

Columns and labels:
[1] = Antiproliferative activity against human MOLM16 cells assessed as reduction in cell viability incubated for 4 days by cell-titer glo luminescent assay; format: functional, cell-based; conditions: MOLM16, 96 h
In short: (§1)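 Viability assay: cells incubated with serially diluted compounds for 4 days, viability read by CellTiter-Glo luminescence; IC50 from concentration–response.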

[2] = molecular target: T1, Protein cereblon/Signal transducer and activator of transcription 3 (Homo sapiens, UniProt P40763+Q96SW2); experiment: Protac activity at CRBN/STAT3 in human MOLM16 cells assessed as degradation of phosphorylated STAT3 Y705 upto 10 uM incubated for 4 hrs by Western blot analysis; format: cell-based
In short: (§2)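 Molm-16 cells treated 4 h with serially diluted compound. Lysates immunoblotted (SDS–PAGE, PVDF, 5% blocker/TBST, chemiluminescence) for total STAT3 and pSTAT3 Y705. DC50 taken as the concentration reducing total STAT3 by 50%.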
Target sequence in this assay (P40763 2-770 limits assumed): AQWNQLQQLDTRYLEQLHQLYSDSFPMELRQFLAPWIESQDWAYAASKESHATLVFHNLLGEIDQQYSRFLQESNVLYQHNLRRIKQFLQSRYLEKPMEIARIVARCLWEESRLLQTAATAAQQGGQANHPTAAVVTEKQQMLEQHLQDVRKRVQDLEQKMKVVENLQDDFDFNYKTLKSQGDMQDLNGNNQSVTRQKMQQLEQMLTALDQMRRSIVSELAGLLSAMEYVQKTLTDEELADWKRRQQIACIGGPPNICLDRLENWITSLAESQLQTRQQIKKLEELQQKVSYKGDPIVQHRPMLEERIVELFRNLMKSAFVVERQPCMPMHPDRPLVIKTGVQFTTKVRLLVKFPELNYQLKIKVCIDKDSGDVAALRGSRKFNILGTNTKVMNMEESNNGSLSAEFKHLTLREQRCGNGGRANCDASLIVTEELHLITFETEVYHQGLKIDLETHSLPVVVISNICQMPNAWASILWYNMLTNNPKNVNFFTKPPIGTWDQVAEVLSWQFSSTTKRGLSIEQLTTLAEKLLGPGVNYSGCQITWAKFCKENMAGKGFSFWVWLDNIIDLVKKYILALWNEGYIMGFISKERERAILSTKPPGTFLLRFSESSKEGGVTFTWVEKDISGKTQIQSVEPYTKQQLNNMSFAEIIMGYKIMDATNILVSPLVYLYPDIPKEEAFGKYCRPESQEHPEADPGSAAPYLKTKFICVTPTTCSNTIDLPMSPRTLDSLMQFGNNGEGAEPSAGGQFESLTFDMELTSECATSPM
Target sequence in this assay (Q96SW2 whole entry partner): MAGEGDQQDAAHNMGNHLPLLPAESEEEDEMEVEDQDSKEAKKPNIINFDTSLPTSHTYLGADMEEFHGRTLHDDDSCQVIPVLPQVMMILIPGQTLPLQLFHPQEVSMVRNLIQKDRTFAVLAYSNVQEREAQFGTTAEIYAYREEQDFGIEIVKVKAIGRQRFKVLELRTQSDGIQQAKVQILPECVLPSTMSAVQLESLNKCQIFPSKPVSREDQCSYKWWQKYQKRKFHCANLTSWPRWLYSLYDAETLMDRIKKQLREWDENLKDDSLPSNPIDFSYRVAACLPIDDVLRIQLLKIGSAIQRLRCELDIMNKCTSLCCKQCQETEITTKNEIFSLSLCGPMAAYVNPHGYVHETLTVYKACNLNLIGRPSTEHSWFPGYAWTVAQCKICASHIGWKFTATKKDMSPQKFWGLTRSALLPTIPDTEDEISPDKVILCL

[3] = molecular target: T1, Protein cereblon/Signal transducer and activator of transcription 3; experiment: Protac activity at CRBN/STAT3 in human MOLM16 cells assessed as degradation of STAT3 up to 10 uM incubated for 4 hrs by Western blot analysis; format: cell-based; in short: as §2
Target sequence in this assay (P40763 2-770 limits assumed): as the sequence (P40763 2-770 limits assumed) above
Target sequence in this assay (Q96SW2 whole entry partner): as the sequence (Q96SW2 whole entry partner) above

[4] = molecular target: T1, Protein cereblon/Signal transducer and activator of transcription 3; experiment: Protac activity at CRBN/STAT3 in human MOLM16 cells assessed as degradation of STAT3 incubated for 4 hrs by Western blot analysis; format: cell-based; in short: as §2
[5] = molecular target: T1, Protein cereblon/Signal transducer and activator of transcription 3; experiment: Protac activity at CRBN/STAT3 in human MOLM16 cells assessed as degradation of phosphorylated STAT3 Y705 at 1 uM incubated for 4 hrs by Western blot analysis; format: cell-based; in short: as §2
Target sequence in this assay (P40763 2-770 limits assumed): as the sequence (P40763 2-770 limits assumed) above
Target sequence in this assay (Q96SW2 whole entry partner): as the sequence (Q96SW2 whole entry partner) above

[6] = molecular target: T1, Protein cereblon/Signal transducer and activator of transcription 3; experiment: Protac activity at CRBN/STAT3 in human MOLM16 cells assessed as degradation of STAT3 at 1 uM incubated for 4 hrs by Western blot analysis; format: cell-based; in short: as §2
Target sequence in this assay (P40763 2-770 limits assumed): as the sequence (P40763 2-770 limits assumed) above
Target sequence in this assay (Q96SW2 whole entry partner): as the sequence (Q96SW2 whole entry partner) above

[7] = molecular target: T1, Protein cereblon/Signal transducer and activator of transcription 3; experiment: Protac activity at CRBN/STAT3 in human SUDHL1 cells assessed as degradation of phosphorylated STAT3 Y705 upto 5 uM incubated for 16 hrs by Western blot analysis; format: cell-based
Target sequence in this assay (P40763 2-770 limits assumed): as the sequence (P40763 2-770 limits assumed) above
Target sequence in this assay (Q96SW2 whole entry partner): as the sequence (Q96SW2 whole entry partner) above

[8] = molecular target: T1, Protein cereblon/Signal transducer and activator of transcription 3; experiment: Protac activity at CRBN/STAT3 in human SUDHL1 cells assessed as degradation of STAT3 incubated for 16 hrs by Western blot analysis; format: cell-based
Target sequence in this assay (P40763 whole entry): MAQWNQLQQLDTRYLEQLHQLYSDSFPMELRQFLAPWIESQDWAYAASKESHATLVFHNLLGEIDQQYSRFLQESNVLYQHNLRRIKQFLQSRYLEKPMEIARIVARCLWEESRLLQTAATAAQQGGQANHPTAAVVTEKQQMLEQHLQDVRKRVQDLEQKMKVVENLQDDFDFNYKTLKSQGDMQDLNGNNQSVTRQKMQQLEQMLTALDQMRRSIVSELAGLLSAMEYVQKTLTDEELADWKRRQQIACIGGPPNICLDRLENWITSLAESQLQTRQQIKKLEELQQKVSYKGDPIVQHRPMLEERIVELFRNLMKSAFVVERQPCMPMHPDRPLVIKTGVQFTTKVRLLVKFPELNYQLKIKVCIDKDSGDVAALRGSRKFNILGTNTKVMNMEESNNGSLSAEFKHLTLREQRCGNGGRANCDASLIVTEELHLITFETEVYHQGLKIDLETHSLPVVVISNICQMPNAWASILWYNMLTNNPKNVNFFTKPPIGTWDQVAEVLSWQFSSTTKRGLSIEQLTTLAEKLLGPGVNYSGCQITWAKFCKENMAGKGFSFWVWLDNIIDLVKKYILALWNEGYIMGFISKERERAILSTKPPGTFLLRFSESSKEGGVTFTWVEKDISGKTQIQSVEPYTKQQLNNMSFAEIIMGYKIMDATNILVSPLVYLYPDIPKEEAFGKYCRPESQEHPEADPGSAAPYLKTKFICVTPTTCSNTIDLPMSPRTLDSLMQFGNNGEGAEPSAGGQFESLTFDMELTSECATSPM
Target sequence in this assay (Q96SW2 whole entry): as the sequence (Q96SW2 whole entry partner) above

[9] = molecular target: T1, Protein cereblon/Signal transducer and activator of transcription 3; experiment: Protac activity at CRBN/STAT3 in human SUDHL1 cells assessed as degradation of STAT3 upto 5 uM incubated for 16 hrs by Western blot analysis; format: cell-based
Target sequence in this assay (P40763 2-770 limits assumed): as the sequence (P40763 2-770 limits assumed) above
Target sequence in this assay (Q96SW2 whole entry partner): as the sequence (Q96SW2 whole entry partner) above

[10] = system: SU-DHL-1; experiment: Antiproliferative activity against human SUDHL1 cells assessed as reduction in cell viability incubated for 4 days by cell-titer glo luminescent assay; format: functional, cell-based; conditions: SU-DHL-1, 96 h; in short: as §1

| Compound | pIC50 [1] | Activity [2] | Activity [3] | DC50 [4] | Activity [5] | Activity [4] | Activity [6] | Activity [7] | DC50 [8] | Activity [9] | pIC50 [10] |
| --- | --- | --- | --- | --- | --- | --- | --- | --- | --- | --- | --- |
| NC(=O)CC[C@H](NC(=O)[C@@H]1CC[C@@H]2CCN(C(=O)CCCCCC#Cc3cccc4c3CN(C3CCC(=O)NC3=O)C4=O)C[C@H](NC(=O)c3cc4cc(CP(=O)(O)O)ccc4[nH]3)C(=O)N21)C(=O)NC(c1ccccc1)c1ccccc1 (stereo not given in full) | < 5.70 | inactive | inactive | > 10 µM |  |  |  |  |  |  |  |
| NC(=O)CC[C@H](NC(=O)[C@@H]1CC[C@@H]2CCN(C(=O)CCCC#Cc3cccc4c3CN(C3CCC(=O)NC3=O)C4=O)C[C@H](NC(=O)c3cc4cc(C(F)(F)P(=O)(O)O)ccc4[nH]3)C(=O)N21)C(=O)NC(c1ccccc1)c1ccccc1 (stereo not given in full) | 6.02 |  |  | 2.63 µM | inactive | Dose-dependent effect | inactive |  |  |  |  |
| NC(=O)CC[C@H](NC(=O)[C@@H]1CC[C@@H]2CCN(C(=O)CCCCCC#Cc3cccc4c3CN(C3CCC(=O)NC3=O)C4=O)C[C@H](NC(=O)c3cc4cc(OP(=O)(O)O)ccc4[nH]3)C(=O)N21)C(=O)NC(c1ccccc1)c1ccccc1 (stereo not given in full) | < 5.70 | inactive | inactive | > 10 µM |  |  |  |  |  |  |  |
| NC(=O)CC[C@H](NC(=O)[C@@H]1CC[C@@H]2CCN(C(=O)CCCCCC#Cc3cccc4c3C(=O)N(C3CCC(=O)NC3=O)C4=O)C[C@H](NC(=O)c3cc4cc(C(F)(F)P(=O)(O)O)ccc4[nH]3)C(=O)N21)C(=O)NC(c1ccccc1)c1ccccc1 (stereo not given in full) | 6.24 |  |  | 3.54 µM |  |  |  | inactive | > 10 µM | inactive | < 5.00 |
| C/C(=C\C(=O)N[C@H]1CN(C(=O)CCCCCC#Cc2cccc3c2CN(C2CCC(=O)NC2=O)C3=O)CC[C@H]2CC[C@@H](C(=O)N[C@@H](CCC(N)=O)C(=O)NC(c3ccccc3)c3ccccc3)N2C1=O)c1ccc(C(F)(F)P(=O)(O)O)cc1 (stereo not given in full) | 5.90 |  |  | 4.45 µM |  |  |  | inactive | > 10 µM | inactive | < 5.00 |
